Screening results: PubChem BioAssay, several laboratories
This is a sample that favours compounds with a hit; in the whole collection about 4.6% have one here.
NALP3 yeast inh: blocks the NALP3 inflammasome reconstituted in yeast. 330,000 tested, 0.39% active. inhibition, % at 10 µM. Yeast reconstituted NLRP3/ASC/caspase-1, beta-gal luminescence, 24 h. AID 2825;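 active means inhibition of 50% or more; inactive means inhibition below 50%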;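 further: plate controls were induced DMSO wells for no effect and uninduced yeast grown without galactose for full effect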
Pemphigus Ab inh: inhibitors of pemphigus antibody binding to human desmoglein-3; DSG3-coupled beads, scFv-anti-DSG3-GFP binding, flow cytometry; stronger effect = lower value; binding (percent of control), % at 10 µM; 310,000 tested, 0.48% active;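 active means binding more than 3 SD below its plate's average and above zero; inconclusive means below that plate limit but binding exactly zero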;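 further: hits lower antibody fragment binding to DSG3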
Target sequence (P32926 whole entry, looked up, the tested form may be a part): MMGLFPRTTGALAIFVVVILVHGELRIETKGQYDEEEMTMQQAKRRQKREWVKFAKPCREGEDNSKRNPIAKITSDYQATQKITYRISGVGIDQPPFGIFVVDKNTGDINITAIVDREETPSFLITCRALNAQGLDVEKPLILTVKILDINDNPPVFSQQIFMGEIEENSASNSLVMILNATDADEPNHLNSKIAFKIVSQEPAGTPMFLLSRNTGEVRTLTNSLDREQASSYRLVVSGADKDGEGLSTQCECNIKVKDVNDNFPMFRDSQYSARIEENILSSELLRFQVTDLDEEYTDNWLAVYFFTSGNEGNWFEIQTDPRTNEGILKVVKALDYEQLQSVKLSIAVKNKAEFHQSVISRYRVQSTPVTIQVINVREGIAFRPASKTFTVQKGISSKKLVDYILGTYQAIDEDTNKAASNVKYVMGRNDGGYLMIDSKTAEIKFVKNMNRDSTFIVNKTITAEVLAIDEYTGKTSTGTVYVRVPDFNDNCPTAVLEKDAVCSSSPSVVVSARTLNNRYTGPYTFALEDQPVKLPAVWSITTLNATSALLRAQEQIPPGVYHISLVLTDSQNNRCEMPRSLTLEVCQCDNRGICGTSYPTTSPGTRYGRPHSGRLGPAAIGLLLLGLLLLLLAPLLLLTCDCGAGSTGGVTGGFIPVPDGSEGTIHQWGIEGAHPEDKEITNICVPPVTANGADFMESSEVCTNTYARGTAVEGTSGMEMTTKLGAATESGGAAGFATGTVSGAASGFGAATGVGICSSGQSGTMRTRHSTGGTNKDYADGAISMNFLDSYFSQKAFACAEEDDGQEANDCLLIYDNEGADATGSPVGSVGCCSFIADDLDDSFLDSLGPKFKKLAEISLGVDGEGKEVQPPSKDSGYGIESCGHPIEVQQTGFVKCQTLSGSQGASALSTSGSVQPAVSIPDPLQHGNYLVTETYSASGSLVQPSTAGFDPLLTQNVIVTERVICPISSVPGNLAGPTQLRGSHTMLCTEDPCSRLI
Arr AP2 block: human beta-arrestin and AP2 interaction inhibition; FITC-arrestin peptide / GST-AP2 beads, flow cytometry; AP2 beta2 appendage carries R879A mutation; inhibition, % at 10 µM; 340,000 tested, 0.31% active; AID 504490;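 active means inhibition above a set limit, near 3 SD of compounds lacking own fluorescence, cut at about 54% in these data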;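 further: plate controls were DMSO wells for no effect and 5 µM unlabelled arrestin peptide for full effect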
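System: GST-tagged AP2 beta2-adaptin appendage (R879A) on 4 µm glutathione beads / Reagent: FITC-arrestin peptide, 50 nM / Detection: HyperCyt-sampled flow cytometry, FL1 channel, ex 488/em 535 nm / Timing: 12 min plus 1 h, RT / Buffer or medium: PBS plus Tween 20 (0.05%) and BSA (0.1%)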
ALR H2O2 inh: inhibitors of human sulfhydryl oxidase ALR; P55789; purified ALR, DTT oxidation, H2O2 HRP-luminol luminescence; inhibition, % (no concentration beside the values); 290,000 tested, 3.8% active; AID 485317;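 active means mean replicate inhibition above about 79%, with every replicate also reaching it, limit read from the data; inconclusive means only one of the two criteria met; inactive means mean below limit and not every replicate reaching it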
PolyA inhibitor: yeast polyadenylation inhibition; 300,000 tested, 0.02% active; activity score, % at 12 µM; S. cerevisiae SKY197-pL101 polyadenylation reporter, beta-gal luminescence; efflux-impaired pdr1/pdr3 knockout yeast; score 100 = 6 SD above DMSO;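 active means lowest replicate activity score at least 50, where 100 means six control SD above control mean; inconclusive means lowest score under 50 but half or more replicates reach 50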;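 further: yeast exposed to compound for 9 h at 30 °C; higher score means more reporter readthrough which indicates perturbed polyadenylation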
NALP1 yeast inh: inhibitors of NALP1 inflammasome in yeast. inhibition, % at 10 µM. S. cerevisiae NALP1/ASC/caspase-1 growth, X-gal OD620, 72 h. AID 2071. 280,000 tested, 0.61% active; in the data active means inhibition mostly above about 24%, no sharp cut-off; inactive means mostly below about 32%
Active calls of the source: *; ? = inconclusive; / = not tested or not shown; ! = not active in a repeat.

SMILES	NALP3 yeast inh	Pemphigus Ab inh	Arr AP2 block	ALR H2O2 inh	PolyA inhibitor	NALP1 yeast inh
OCC1OC(n2cnc3c(NCc4ccccc4O)ncnc32)C(O)C1O (configuration not stated)	/	99	8	/	/	/
Cc1ccc(-c2nc(CS(=O)CC(=O)NCCN3CCCC3)c(C)o2)cc1 (configuration not stated)	-10	112	10	99*	-6	-4
O=C(NC1CCCC1)C(c1cccnc1)N(C(=O)c1csnn1)c1ccc(F)cc1 (configuration not stated)	-2	104	1	-14	-10	-9
COc1cc(NC(=O)CSCc2ccc(Cl)cc2Cl)c(C(=O)O)cc1OC	15	104	36	73	7	13
CCc1ccc(NC(=O)CSc2nccn(-c3ccc4c(c3)OCCO4)c2=O)cc1	18	101	8	/	-2	/
COc1cccc(CNC(=O)c2ccc(CS(=O)Cc3ccccc3Cl)o2)c1 (configuration not stated)	/	87	/	/	/	/
N#C/C(=C\C=C\c1ccccc1[N+](=O)[O-])C(=O)NC1CCCCC1	13	102	12	99*	-6	9
Cc1ccc(C)c(C(=O)CN2C3=NCCCN3c3ccccc32)c1	-8	93	-2	0	5	33*
CC(NC(=O)c1ccc(F)cc1)C(c1cccs1)N1CCN(C)CC1 (configuration not stated)	5	107	0	3	3	-104
COc1ccc(Cl)cc1NC(=O)CN1CCCCCC1	6	119	2	-10	-4	-2
CCCCCCOc1ccc(C(=O)O)cc1	40	87	1	-8	12	27
C/C(=N\NC(=O)C(c1ccccc1)c1ccccc1)c1ccc(O)cc1	20	111	10	90*	7	26
NCC(O)CN(c1ccccc1)c1ccccc1 (configuration not stated)	27	97	-3	99*	-12	9
Cc1nnc(N2C(=O)C(=O)/C(=C(/O)c3ccc4c(c3)OCCO4)C2c2ccc([N+](=O)[O-])cc2)s1 (configuration not stated)	3	101	-1	15	-21	-7
CC1Cc2nc(SCC(=O)Nc3ccc(F)cc3F)n(C)c(=O)c2S1 (configuration not stated)	-15	85	-2	99*	3	-17
CC(Sc1nc2ccccc2c(=O)n1C)C(=O)N(C)C1CCCCC1 (configuration not stated)	-1	95	4	-8	?	/
COc1cccc(S(=O)(=O)N(C)C[C@@H]2Oc3cc(C#CCN(C)C)ccc3S(=O)(=O)N([C@H](C)CO)C[C@@H]2C)c1	/	98	/	/	/	/
COc1ccccc1OCC(=O)N/N=C(\C)c1ccc2ccccc2c1	/	99	/	/	/	/
CCc1nn(CCCC(=O)N2CCN(c3cccc(C)c3C)CC2)c(=O)c2cc3occc3n12	34	101	-4	0	14	14
CNC[C@H]1Oc2ccc(NC(=O)Nc3ccccc3)cc2CC(=O)N([C@H](C)CO)C[C@H]1C	4	98	25	4	/	/
O=C(COC(=O)CCC1CCCC1)Nc1ccc(F)cc1	-3	101	-2	-10	/	/
CSc1ccccc1C(=O)NC(C)c1ccc(-n2ccnc2)cc1 (configuration not stated)	-10	105	-3	-11	-1	13
Cc1n[nH]c(=S)n(NC(=O)/C=C/C(=O)Nn2c(=S)[nH]nc(C)c2=O)c1=O	/	36*	-16	/	-1	-9
Cc1cc(C)nc(NS(=O)(=O)c2ccc(NC(=O)CSc3nc(-c4ccccc4)c(C#N)c(=O)[nH]3)cc2)n1	8	99	4	99*	16	23
COCc1nnc(NC(=O)c2c(-c3c(Cl)cccc3Cl)noc2C)s1	14	114	-12	5	6	16
SMILES	NALP3 yeast inh	Pemphigus Ab inh	Arr AP2 block	ALR H2O2 inh	PolyA inhibitor	NALP1 yeast inh
COc1cc(NS(=O)(=O)c2ccc(NC(=O)COc3cccc(C)c3)cc2)nc(OC)n1	-6	/	25	98*	1	5
COc1cc(/C=C(\C#N)C(=O)NCc2cccs2)ccc1O	15	109	4	99*	-11	20
COC(=O)Cc1nnc(SCC(=O)Nc2ccccc2)c2ccccc12	4	95	3	98*	-12	27
COc1ccccc1N1CCN(Cc2cc(=O)n3ccsc3n2)CC1	6	96	-7	90*	2	-2
Cc1cc2nc(-c3ccc(SCc4ccc(C(=O)O)cc4)nc3)[nH]c2cc1C	/	98	-1	99*	7	7
C/C(=N\NC(=O)c1cc(O)ccc1O)c1cccc(NC(=O)c2ccc(Cl)cc2)c1	18	/	14	64	-6	6
COc1cc(/C=C/C(=O)OC[C@H]2O[C@H](OC3(CO)OC(CO)C(O)C3O)[C@H](O)[C@@H](O)[C@@H]2O)ccc1O (some centres not stated)	24	98	14	?	/	/
Cc1ccc([C@H]2N[C@]3(CCCN(Cc4ccccc4)C3=O)[C@H]3C(=O)N(C)C(=O)[C@@H]23)cc1	/	103	/	/	/	/
CCCn1cnc2scc(-c3ccc(C)c(C)c3)c2c1=O	27	100	-13	1	1	8
O=C(CNC(=O)c1cccs1)Nc1ccncc1	-3	99	-12	-7	11	/
COCCCN1Cc2cccc(C(=O)O)c2C1=O	12	85	-2	15	8	38*
CC1CCCCC12NC(=O)N(CC(=O)OCC(=O)N(C)C1CCCCC1)C2=O (configuration not stated)	10	/	44	-2	/	/
O=C(Nc1cccs1)Nc1c(F)cc(F)cc1Br	4	100	30	96*	-11	14
Cc1ccccc1-n1nnnc1SCC(=O)NNC(=O)c1ccc(NC(=O)CC#N)cc1	20	103	12	24	/	/
COc1ccc(-c2nc(CS(=O)CC(=O)NCc3ccc4c(c3)OCO4)c(C)o2)cc1 (configuration not stated)	3	116	6	99*	16	5
O=C(O)CCc1ccc(-c2ccc(Br)cc2)o1	40	112	13	19	-13	0
Cc1ccc(-c2nc(CS(=O)CC(=O)NCCN(CC(C)C)CC(C)C)c(C)o2)cc1 (configuration not stated)	-14	101	9	99*	7	/
CCN(CC)C(=O)c1sc(NC(=O)Cc2ccc(OC)cc2)c(C#N)c1C	3	112	8	-2	-15	43*
CCN(CC)c1ccc(SS(=O)(=O)O)cc1	7	106	1	99*!	7	3
C=CCNc1nc(C(=O)OCC(=O)c2ccc(F)cc2)cs1	15	97	23	-5	28	/
NC(=S)c1cc2ccc(O)cc2oc1=O	/	113	2	/	13	-1
O=C(Cc1ccccc1F)Nc1cc(S(=O)(=O)N2CCCCC2)ccc1N1CCOCC1	/	103	/	/	/	/
